Results collected from several papers.
Lines come from different studies, so protocols differ.
Cell line: MDA-MB-231
Effect on: cell growth or viability

The IC50 of `C=CC1=C(C)c2cc3[nH]c(cc4nc(cc5[nH]c(cc1n2)c(C)c5CCC(=O)O)C(CCC(=O)O)=C4C)c(C)c3C=C` is reported as over 100 µM (4 h, dark).
`CCCCCCCCCCCC(=O)Oc1c(C)c(O)c(C(=O)/C=C/c2ccccc2)c(OC)c1C` gave an IC50 of over 50 µM (SRB; 72 h).
With `COc1cc(-c2nc(C(=O)Nc3nnc(-c4cc5ccccc5n4C)s3)cc3c2[nH]c2ccccc23)cc(OC)c1OC` the IC50 was 7.23 µM (MTT; 72 h).
`COc1ccc(-c2nc3ccccc3[nH]2)cc1O` gave an IC50 of 88.1 µM (MTT; 48 h).
The IC50 of `O=C(CCl)Nc1ccc2c(Nc3cccc(C(F)(F)F)c3)ncnc2c1` is reported as 6.88 µM (MTT; 24 h).
With `C=CCNC1=C2C[C@@H](C)C[C@H](OC)[C@H](O)[C@@H](C)/C=C(\C)[C@H](OC(N)=O)[C@@H](OC)/C=C\C=C(/C)C(=O)NC(=CC1=O)C2=O` the IC50 was 0.338 µM (MTT).
The IC50 of `O=C(Nc1nnc(-c2cc3ccccc3[nH]2)s1)c1cc2c([nH]c3ccccc32)c(-c2ccc(Cl)cc2)n1` is reported as 4.45 µM (MTT; 72 h).
The IC50 of `C=CCn1c(-c2ccc([N+](=O)[O-])cc2)nc2ccccc21` is reported as 43.9 µM (MTT).
With `O=C1CCC2(Oc3cccc4cccc(c34)O2)c2c(O)ccc(O)c21` the IC50 was over 25 µM (resazurin; 72 h).
`COc1ccc(-c2nc(C(=O)Nc3nnc(-c4cc5ccccc5[nH]4)s3)cc3c2[nH]c2ccccc23)cc1` gave an IC50 of 3.28 µM (MTT; 72 h).
`COc1cc(Nc2nccc(-c3cnn4nc(OC)ccc34)n2)cc(C(F)(F)F)c1` has an IC50 of 1.8 µM (ATP luminescence).
`C[C@H]1O[C@@H](n2cc(F)c(=O)[nH]c2=O)[C@H](O)[C@@H]1O` has an IC50 of over 50 µM (CCK-8; 48 h).
`COc1nc(SC)nc(OC)c1C(=O)/C=C/[c-]1cccc1.[Fe+2].c1cc[cH-]c1` gave an IC50 of 9.3 µM (MTT; 72 h).
The IC50 of `COc1ccnc(Nc2ccc3ncnc(Nc4cccc(C(F)(F)F)c4)c3c2)c1` is reported as 6.62 µM (MTT; 24 h).
`COc1cc(OC)cc([C@H]2C[C@@H](C)OC(=O)c3cc4ccccn4c32)c1` (racemic) has an IC50 of 20.5 µM (resazurin; 72 h).
For `CC(=O)O[C@H]1C(=O)[C@@]2(C)[C@H]([C@H](OC(=O)c3ccccc3)[C@]3(O)C[C@H](OC(=O)[C@H](O)[C@@H](NC(=O)c4ccccc4)c4ccccc4)C(C)=C1C3(C)C)[C@]1(OC(C)=O)CO[C@@H]1C[C@@H]2O`, the IC50 was 0.006 µM (ATP luminescence; 72 h).
`FC(F)(F)c1cccc(Nc2ncnc3ccc(-c4ccc(CN5CCOCC5)cc4)cc23)c1` gave an IC50 of 8.56 µM (MTT; 24 h).
The IC50 of `CC(=O)Nc1nc(C)c(-c2csc(Nc3ccccc3)n2)s1` is reported as 12.2 µM (MTT; 48 h).
With `Cc1nc(Nc2ncc(C(=O)Nc3c(C)cccc3Cl)s2)cc(N2CCN(CCO)CC2)n1` the IC50 was 19.4 µM (MTT; 48 h).
The IC50 of `Cc1ccc2nc(-c3ccc(Cl)cc3)n(Cc3ccccc3)c2c1` is reported as 2.39 µM (MTT).
With `CC(C)CCC[C@@H](C)[C@H]1CC[C@H]2[C@@H]3CC=C4C[C@@H](O)CC[C@]4(C)[C@H]3CC[C@]12C` the IC50 was over 30 µM (resazurin; 72 h).
With `FC(F)(F)c1cccc(Nc2ncnc3ccc(NCc4ccccc4)cc23)c1` the IC50 was 12.6 µM (MTT; 24 h).
`COc1ccc(/C=C/C(=O)c2cc(Br)ccc(=O)c2O)cc1` has an IC50 of 26.1 µM (MTT; 72 h).
`C[C@@H]1C[C@@H](c2ccc3c(c2)OCO3)c2c(cc3ccccn23)C(=O)O1` (racemic) has an IC50 of 29.4 µM (resazurin; 72 h).
For `Cc1ccc2nc(-c3ccc([N+](=O)[O-])cc3)n(Cc3ccccc3)c2c1`, the IC50 was 8.11 µM (MTT).
With `Cc1cc(NS(=O)(=O)c2ccc(NC(=O)COc3ccc(C(C)(C)c4ccccc4)cc3)cc2)nc(C)n1` the IC50 was 39 µM (MTT; 48 h).
With `COc1ccc(-c2nc3ccccc3[nH]2)cc1OC` the IC50 was 50.1 µM (MTT; 48 h).
For `CCN1CCN(Cc2ccc(Nc3ncc(F)c(-c4cc(F)c5nc(C)n(C(C)C)c5c4)n3)nc2)CC1`, the IC50 was 1.67 µM (CCK-8).
`Clc1ccccc1-c1nc2ccccc2[nH]1` has an IC50 of 50.3 µM (MTT; 48 h).
`COc1cccc2c1C(=O)c1c(O)c3c(c(O)c1C2=O)C[C@@](O)(C(=O)CO)C[C@@H]3O[C@H]1C[C@H](N)[C@H](O)[C@H](C)O1` gave an IC50 of 4.27 µM (MTT).
`Oc1cccc(-c2ccc3ncnc(Nc4cccc(C(F)(F)F)c4)c3c2)c1` has an IC50 of 14 µM (MTT; 24 h).
With `CC(=O)O[C@@]12CO[C@@H]1C[C@H](O)[C@@]1(C)C(=O)[C@H](O)C3=C(C)[C@@H](OC(=O)[C@H](O)[C@@H](NC(=O)OC(C)(C)C)c4ccccc4)C[C@@](O)([C@@H](OC(=O)c4ccccc4)[C@H]21)C3(C)C` the IC50 was 0.02 µM (resazurin; 72 h).
For `Oc1ccc(Br)cc1-c1nc2ccccc2[nH]1`, the IC50 was 12.8 µM (MTT; 48 h).
With `O=C(Nc1nnc(-c2cc3ccccc3[nH]2)s1)c1cc2c([nH]c3ccccc32)c(-c2ccccc2)n1` the IC50 was 3.94 µM (MTT; 72 h).
For `C[C@@H]1C[C@@H](c2cccc(F)c2)c2c(cc3ccccn23)C(=O)O1` (racemic), the IC50 was 52.9 µM (resazurin; 72 h).
The IC50 of `CCc1ccc(N2NC(=O)/C(=C/c3ccc(-c4ccc(S(=O)(=O)Nc5nccs5)cc4)o3)C2=O)cc1` is reported as 65.2 µM (MTT; 48 h).
`C[C@@H]1C[C@@H](c2cccc(Cl)c2)c2c(cc3ccccn23)C(=O)O1` (racemic) gave an IC50 of over 100 µM (resazurin; 72 h).
`COc1ccc(Br)cc1/C=C/C(=O)c1ccc(NC(C)=O)cc1` gave an IC50 of 3 µM (MTT; 48 h).
The IC50 of `C[C@H]1[C@@H](O)O[C@@H]2O[C@@]3(C)CC[C@H]4[C@H](C)CC[C@@H]1[C@@]24OO3` is reported as over 50 µM (CCK-8; 48 h).
With `COc1cc([C@H]2C[C@@H](C)OC(=O)c3cc4ccccn4c32)cc(OC)c1OC` (racemic) the IC50 was over 100 µM (resazurin; 72 h).
The IC50 of `CC(=O)OC[C@H]1O[C@@H]([S-])[C@H](OC(C)=O)[C@@H](OC(C)=O)[C@@H]1OC(C)=O.CCP(CC)CC.[Au+]` is reported as 1.58 µM (resazurin).
`O=C(CSc1nc2ccc(N=Cc3ccc(Sc4nnnn4-c4ccccc4)o3)cc2s1)N1CCOCC1` gave an IC50 of 48.6 µM (MTT; 72 h).
For `CC(=O)O[C@H]1C(=O)[C@@]2(C)[C@H]([C@H](OC(=O)c3ccccc3)[C@]3(O)C[C@H](OC(=O)[C@H](O)[C@@H](NC(=O)c4ccccc4)c4ccccc4)C(C)=C1C3(C)C)[C@]1(OC(C)=O)CO[C@@H]1C[C@@H]2O`, the IC50 was 1.38 µM (MTT; 48 h).
With `FC(F)(F)c1cccc(Nc2ncnc3ccc(-c4ccc5c(c4)OCO5)cc23)c1` the IC50 was 7.24 µM (MTT; 24 h).
For `CC(=O)O[C@H]1C(=O)[C@@]2(C)[C@H]([C@H](OC(=O)c3ccccc3)[C@]3(O)C[C@H](OC(=O)[C@H](O)[C@@H](NC(=O)c4ccccc4)c4ccccc4)C(C)=C1C3(C)C)[C@]1(OC(C)=O)CO[C@@H]1C[C@@H]2O`, the IC50 was 0.0051 µM (72 h).
For `CC(C)=CCc1c(O)c(CC=C(C)C)c2oc3c(O)ccc(O)c3c(=O)c2c1O`, the IC50 was 17.1 µM (48 h).
For `Oc1ccccc1-c1ccc2ncnc(Nc3cccc(C(F)(F)F)c3)c2c1`, the IC50 was 8.58 µM (MTT; 24 h).
With `C[C@@H]1C[C@@H](c2ccc(Br)cc2)c2c(cc3ccccn23)C(=O)O1` (racemic) the IC50 was 22 µM (resazurin; 72 h).
